In series [1] the target is T1, 11-beta-hydroxysteroid dehydrogenase 1 (Homo sapiens, UniProt P28845). Briefly: Inhibition of 11beta-HSD1 in human adipocytes assessed as conversion of [3H]cortisone to [3H]cortisol after 2 hrs by SPA. The class given is cell-based.
The target in series [2] is T1, 11-beta-hydroxysteroid dehydrogenase 1. Briefly: Inhibition of human recombinant 11beta-HSD1 expressed in CHO cells assessed as conversion of [3H]cortisone to [3H]cortisol by SPA. The format is cell-based.
Series [3] addresses T2, 11-beta-hydroxysteroid dehydrogenase type 2 (Homo sapiens, UniProt P80365).
T2 sequence (P80365 whole entry): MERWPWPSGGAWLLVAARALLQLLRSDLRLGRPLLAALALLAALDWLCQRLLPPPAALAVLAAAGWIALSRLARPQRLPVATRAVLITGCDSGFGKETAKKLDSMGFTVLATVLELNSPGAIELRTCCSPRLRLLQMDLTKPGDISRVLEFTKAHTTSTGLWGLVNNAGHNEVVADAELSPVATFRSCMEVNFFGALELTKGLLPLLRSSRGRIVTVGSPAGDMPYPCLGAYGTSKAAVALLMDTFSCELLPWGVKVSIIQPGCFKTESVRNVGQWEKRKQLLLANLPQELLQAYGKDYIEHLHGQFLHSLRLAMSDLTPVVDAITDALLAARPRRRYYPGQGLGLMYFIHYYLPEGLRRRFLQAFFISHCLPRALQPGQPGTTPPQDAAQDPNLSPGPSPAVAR
Briefly: Inhibition of 11beta-HSD2.

Series [4] can be described thus: Oral bioavailability in rat at 9.68 mg/kg. Conditions: in vivo. The format is ADME, organism-based. The procedure, abridged: (§1)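 PK after oral and IV dosing, with compounds given as sodium salts. Rat and mouse received 9.68 mg/kg PO and 1.9 mg/kg IV; cynomolgus monkey received 2 mg/kg PO and 1 mg/kg IV. AUC(inf) and t1/2 are the oral parameters, clearance is from the IV arm, and %F is oral bioavailability.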

Series [5] can be described thus: AUC (infinity) in rat at 9.68 mg/kg, po and 1.9 mg/kg, iv. The class given is ADME, organism-based. To be noted: plasma. The method in brief:
as §1

Series [6] is described as follows: Half life in rat at 9.68 mg/kg, po and 1.9 mg/kg, iv. The class given is ADME, organism-based. Conditions: in vivo. The procedure, abridged: as §1
Series [7] in a line: Clearance in rat at 1.9 mg/kg, iv. To be noted: in vivo. Further details: dose 1.9 mg/kg, route intravenous. The format is ADME, organism-based. The procedure, abridged: as §1
Series [8] in a line: Drug level in mouse liver at 30 mg/kg, po after 4 hrs by LC-MS/MS analysis. Conditions: read-out: Drug uptake. Set-up: dose 30 mg/kg, route oral. The format is ADME, organism-based. The method in brief: (§2)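 Mice (n = 3) were dosed PO at 30 mg/kg as a suspension in 0.5% methocellulose in PBS. Plasma, liver and adipose were harvested at 4 h and snap frozen. Thawed tissue was homogenized in 0.05 M BES, pH 7, and extracted into acetonitrile. Levels were measured by LC–MS/MS against standard curves made separately in each tissue matrix.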

Series [9] is described as follows: Drug level in mouse adipose at 30 mg/kg, po after 4 hrs by LC-MS/MS analysis. The class given is ADME, organism-based. To be noted: adipose tissue, read-out: Drug uptake. Further details: dose 30 mg/kg, route oral. The method in brief: as §2
Series [10] can be described thus: Drug level in mouse plasma at 30 mg/kg, po after 4 hrs by LC-MS/MS analysis. The class given is ADME, organism-based. Set-up: dose 30 mg/kg, route oral. The method in brief: as §2
The next series deals with Cynomolgus monkey. Briefly: Inhibition of 11beta-HSD1 in cynomolgus monkey assessed as reduction of plasma cortisol concentration at 10 mg/kg, po administered 2 hrs before cortisone 21-acetate challenge measured every 30 mins for 6 hrs. The class given is functional, Macaca fascicularis. Set-up: scale not given: the % may be the effect or the level left. The procedure, abridged:
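Cynomolgus monkeys (n = 5, crossover, 7-day washout) were given dexamethasone at t = −8 h to suppress endogenous cortisol. Vehicle or compound (10 mg/kg PO) followed at t = 0, then cortisone 21-acetate challenge (25 mg PO) at t = 2 h. Blood was sampled every 30 min for 6 h to measure plasma cortisol.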

A further series deals with Cytochrome P450 3A4 (Homo sapiens, UniProt P08684). Briefly: Inhibition of CYP3A4. The format is ADME.
Series [11] in a line: Half life in cynomolgus monkey at 2 mg/kg, po and 1 mg/kg, iv. The format is ADME, organism-based, Macaca fascicularis. To be noted: in vivo. The procedure, abridged:
as §1

Series [12] is described as follows: Half life in human liver microsomes. The class given is ADME, Microsome.
For the next series, the target named is Cytochrome P450 2C9 (Homo sapiens, UniProt P11712). Briefly: Inhibition of CYP2C9. The class given is ADME.
A short description of series [13]: Half life in mouse at 9.68 mg/kg, po and 1.9 mg/kg, iv. The class given is ADME, organism-based. Conditions: in vivo. The method in brief:
as §1

The nature of series [14]: Clearance in mouse at 1.9 mg/kg, iv. The class given is ADME, organism-based. Set-up: dose 1.9 mg/kg, route intravenous. To be noted: in vivo. The procedure, abridged: as §1
Series [15] in a line: Clearance in cynomolgus monkey at 1 mg/kg, iv. The format is ADME, organism-based, Macaca fascicularis. Further details: dose 1 mg/kg, route intravenous. To be noted: in vivo. The method in brief:
as §1

Series [16] in a line: AUC (infinity) in cynomolgus monkey at 2 mg/kg, po and 1 mg/kg, iv. The class given is ADME, organism-based, Macaca fascicularis. Conditions: plasma. The procedure, abridged:
as §1

A short description of series [17]: Oral bioavailability in cynomolgus monkey at 2 mg/kg. Conditions: in vivo. The class given is ADME, organism-based, Macaca fascicularis. The method in brief: as §1
In a further series the target is Cytochrome P450 2D6 (Homo sapiens, UniProt P10635). Briefly: Inhibition of CYP2D6. The class given is ADME.
Series [18] in a line: AUC (infinity) in mouse at 9.68 mg/kg, po and 1.9 mg/kg, iv. The format is ADME, organism-based. Conditions: plasma. The method in brief:
as §1

A short description of series [19]: Oral bioavailability in mouse at 9.68 mg/kg. The format is ADME, organism-based. Conditions: in vivo. The method in brief:
as §1

Consider 14 molecules from ChEMBL document CHEMBL1156845, “Spirocyclic ureas: orally bioavailable 11 beta-HSD1 inhibitors identified by computer-aided drug design” (Bioorg Med Chem Lett, 2010).

Each structure is given as a SMILES string.

T1 sequence (P28845 whole entry): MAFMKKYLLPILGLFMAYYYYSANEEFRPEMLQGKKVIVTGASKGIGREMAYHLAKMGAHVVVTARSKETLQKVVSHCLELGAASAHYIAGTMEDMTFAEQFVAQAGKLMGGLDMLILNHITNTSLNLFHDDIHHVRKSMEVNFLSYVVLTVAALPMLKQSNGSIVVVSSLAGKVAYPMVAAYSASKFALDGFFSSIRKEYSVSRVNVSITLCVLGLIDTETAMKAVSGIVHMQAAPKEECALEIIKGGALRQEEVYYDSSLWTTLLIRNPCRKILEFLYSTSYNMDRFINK
Chain of Cytochrome P450 2D6 (P10635 whole entry): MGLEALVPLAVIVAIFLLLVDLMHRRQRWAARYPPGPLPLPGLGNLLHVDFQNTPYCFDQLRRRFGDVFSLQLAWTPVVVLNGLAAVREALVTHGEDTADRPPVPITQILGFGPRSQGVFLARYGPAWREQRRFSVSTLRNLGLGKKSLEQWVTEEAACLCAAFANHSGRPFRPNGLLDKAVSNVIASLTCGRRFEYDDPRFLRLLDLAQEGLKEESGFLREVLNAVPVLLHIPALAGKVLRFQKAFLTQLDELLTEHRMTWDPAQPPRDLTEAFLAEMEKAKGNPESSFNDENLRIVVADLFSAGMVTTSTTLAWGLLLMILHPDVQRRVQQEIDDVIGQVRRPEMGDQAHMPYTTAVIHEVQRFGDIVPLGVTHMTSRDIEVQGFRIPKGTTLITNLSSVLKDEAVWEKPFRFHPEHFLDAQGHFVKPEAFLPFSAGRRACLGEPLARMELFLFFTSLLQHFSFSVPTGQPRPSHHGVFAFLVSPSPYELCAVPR
Chain of Cytochrome P450 3A4 (P08684 whole entry): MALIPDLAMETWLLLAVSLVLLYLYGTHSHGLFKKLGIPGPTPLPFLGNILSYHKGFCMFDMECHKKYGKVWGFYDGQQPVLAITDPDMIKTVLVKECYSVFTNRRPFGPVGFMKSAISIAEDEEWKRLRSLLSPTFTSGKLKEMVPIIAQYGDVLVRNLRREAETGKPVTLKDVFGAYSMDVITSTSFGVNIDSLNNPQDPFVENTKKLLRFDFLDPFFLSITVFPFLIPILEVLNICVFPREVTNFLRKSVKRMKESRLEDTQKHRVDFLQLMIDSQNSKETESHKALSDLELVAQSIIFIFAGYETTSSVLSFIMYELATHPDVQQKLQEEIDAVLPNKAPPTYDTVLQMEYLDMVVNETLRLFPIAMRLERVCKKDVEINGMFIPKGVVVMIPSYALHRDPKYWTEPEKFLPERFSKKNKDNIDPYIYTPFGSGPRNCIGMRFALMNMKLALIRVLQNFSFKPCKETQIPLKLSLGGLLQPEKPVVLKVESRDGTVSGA
Chain of Cytochrome P450 2C9 (P11712 whole entry): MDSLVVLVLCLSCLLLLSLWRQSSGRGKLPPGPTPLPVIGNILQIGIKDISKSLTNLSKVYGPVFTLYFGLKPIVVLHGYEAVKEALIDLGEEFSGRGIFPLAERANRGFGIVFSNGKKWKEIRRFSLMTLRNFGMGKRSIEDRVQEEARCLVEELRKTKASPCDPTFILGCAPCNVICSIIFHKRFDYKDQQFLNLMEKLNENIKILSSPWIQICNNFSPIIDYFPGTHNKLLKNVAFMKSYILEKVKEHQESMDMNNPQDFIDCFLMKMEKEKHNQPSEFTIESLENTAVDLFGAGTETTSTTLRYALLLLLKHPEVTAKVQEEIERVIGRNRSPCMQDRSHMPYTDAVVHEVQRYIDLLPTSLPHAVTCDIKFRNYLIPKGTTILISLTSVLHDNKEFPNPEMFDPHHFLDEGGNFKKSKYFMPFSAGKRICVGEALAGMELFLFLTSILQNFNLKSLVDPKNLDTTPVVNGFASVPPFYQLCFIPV

For `O=C(NC1C2CC3CC(C2)CC1C3)N1CCC2(CCc3ccccc32)CC1` (stereo not drawn), the IC50 (commonly the concentration that inhibits the measured activity by half) in series [1] was 2.7 nM; in [2], 0.8 nM.

With `Cc1ccc2c(c1)C1(CCN(C(=O)NC3C4CC5CC(C4)CC3C5)CC1)CC2CC(=O)O` (stereo not drawn), the IC50 in series [1] was 22.5 nM; in series [3] it was greater than 10000 nM; in series [2], 8.9 nM.

In the case of `O=C(O)CC1CC2(CCN(C(=O)NC3C4CC5CC(C4)CC3C5)CC2)c2ccccc21` (stereo not drawn), the bioavailability (usually dose-corrected exposure relative to a reference, in per cent) in [4] amounted to 94%. The AUC(0-inf) (in general, the area under the concentration-time curve extrapolated to infinity) in series [5] stood at 3530 ng·h/mL. In series [6], the half-life (usually how long it takes for the measured level to halve) was 2.87 h. The clearance (as a rule, a measure of how efficiently the substance is removed, as volume per time) in series [7] worked out at 47.1 mL/min/kg.

As to `O=C(O)C1CC2(CCN(C(=O)NC3C4CC5CC(C4)CC3C5)CC2)c2ccccc21` (stereo not drawn), the 50% inhibitory concentration (IC50) in series [1] is greater than 200 nM; in series [2], 68.6 nM.

Take `CS(=O)(=O)NC(=O)CC1CC2(CCN(C(=O)NC3C4CC5CC(C4)CC3C5)CC2)c2c(Br)cccc21` (stereo not drawn): the figures for the 50% inhibitory concentration (IC50) in series [1], in series [3] and in [2] were 22.3 nM, greater than 10000 nM and 2 nM, respectively.

Take `NC(=O)CC1CC2(CCN(C(=O)NC3C4CC5CC(C4)CC3C5)CC2)c2c(Br)cccc21` (stereo not drawn): the figures for the IC50 in series [1] and in series [2] were 0.9 nM and 0.5 nM, respectively.

For the molecule `O=C(O)C[C@H]1CC2(CCN(C(=O)NC3C4CC5CC(C4)CC3C5)CC2)c2c(Br)cccc21` (stereo partly drawn), the concentration at 4 h is 7070 ng/mL in series [8], 127 ng/mL in series [9] and 393 ng/mL in series [10]. Besides, the results for the IC50 in series [1], in series [3] and in [2] were 2.5 nM, greater than 10000 nM and 1.1 nM, respectively. Moreover, the Activity with Cynomolgus monkey amounted to 80%.

Take `O=C(O)CC1CC2(CCN(C(=O)NC3C4CC5CC(C4)CC3C5)CC2)c2cc(Cl)ccc21` (stereo not drawn): the IC50 in [1] is 30.2 nM; in series [3] it was greater than 10000 nM; in series [2], 3.4 nM.

On to `O=C(O)CC1CC2(CCN(C(=O)NC3C4CC5CC(C4)CC3C5)CC2)c2c(Cl)cccc21` (stereo not drawn), for which the IC50 in series [1] was 10.7 nM; in [3], greater than 10000 nM; in [2], 2.2 nM.

As for `O=C(O)CC1CC2(CCN(C(=O)NC3C4CC5CC(C4)CC3C5)CC2)c2c(Br)cccc21` (stereo not drawn), the concentration at 4 h in series [8] is 5130 ng/mL; in [9], 77 ng/mL; in series [10], 442 ng/mL. In addition, the figures for the bioavailability in series [4], in series [17] and in series [19] were 90%, 31% and 29%, respectively. In addition, the IC50 in series [1] is 5.3 nM; on Cytochrome P450 3A4, greater than 15000 nM; against Cytochrome P450 2C9, greater than 15000 nM; in [3] it was greater than 10000 nM; in series [2] it was 1.6 nM; at Cytochrome P450 2D6 it was greater than 15000 nM. Also, the half-life in series [11] was 6.03 h; in series [12] it was greater than 1 h; in series [6], 3.46 h; in series [13] it was 6.17 h. In addition, the AUC(0-inf) in [5] was determined as 5400 ng·h/mL; in [16], 743 ng·h/mL; in series [18], 1720 ng·h/mL. The clearance in series [14] came out at 28.1 mL/min/kg; in series [15] it was 13.8 mL/min/kg; in [7], 26.6 mL/min/kg.

Consider `Cc1cccc2c1C1(CCN(C(=O)NC3C4CC5CC(C4)CC3C5)CC1)CC2CC(=O)O` (stereo not drawn), for which the results for the IC50 in series [1], in [3] and in [2] were 18.3 nM, greater than 10000 nM and 7.6 nM, respectively.

Regarding `O=C(O)CC1CC2(CCN(C(=O)NC3C4CC5CC(C4)CC3C5)CC2)c2ccc(Cl)cc21` (stereo not drawn), the IC50 in [1] was 23.2 nM; in [3], greater than 10000 nM; in series [2], 3.4 nM.

Consider `O=C(NC1C2CC3CC(C2)CC1C3)N1CCC2(CC1)CC(CCO)c1cccc(Br)c12` (stereo not drawn), for which the results for the IC50 in series [1], in [3] and in series [2] were 18 nM, 9000 nM and 1.7 nM, respectively.

For `O=C(O)C[C@@H]1CC2(CCN(C(=O)NC3C4CC5CC(C4)CC3C5)CC2)c2c(Br)cccc21` (single isomer, unassigned), the figures for the IC50 in [1], in series [3] and in [2] were 7.5 nM, greater than 10000 nM and 2 nM, respectively.
